The text below walks through data of ChEMBL document CHEMBL1149323, “Synthesis and evaluation of dihydropyrroloquinolines that selectively antagonize P-glycoprotein” (J Med Chem, 2004).

For data set [1], the target named is T1, ATP-dependent translocase ABCB1 (Homo sapiens, UniProt P08183). Nature of the data set: Compound was evaluated for broad range of antagonistic activity against P-glycoprotein (Pgp) value expressed as IC20. The format is functional.
For data set [2], the system named is MCF-7 (Homo sapiens). Nature of the data set: Toxicity against MCF-7 cells.
Data set [3] is described as follows: Compound was evaluated for broad range of antagonistic activity against multi drug resistance-related protein (MRP) value expressed as IC20. The format is functional. On the set-up: unit not given here.
Data set [4] has as its target Multidrug resistance-associated protein 1 (Homo sapiens, UniProt P33527). Nature of the data set: MRP1 antagonism was determined percentage of MCF-7/VP cells surviving in the absence of vincristine/percentage of MCF-7/VP cells surviving in the presence of vincristine. The format is functional. The method, boiled down: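 MCF-7/VP cells in RPMI 1640 with 10% FBS. Modulator at 10 μg/mL tested with or without 1 nM vincristine for 48 h, in triplicate. Sulforhodamine B read-out at 570 nm. Score = % survival without vincristine / % survival with vincristine; a score above 1.0 indicates chemosensitization.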

A short description of data set [5]: Ratio of the Pgp to that of MRP1 was determined. The class given is functional.
Data set [6] deals with MCF7. The data set is described as follows: Toxicity was determined against of MCF-7 cells at a dose of 10 ug/mL. The format is cell-based. The conditions noted are these: human. The method, boiled down:
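Drug-sensitive MCF-7 cells exposed to 10 μg/mL compound for 48 h, in triplicate, with 1% ethanol solvent controls. Percentage of cells killed = percentage decrease in sulforhodamine B binding (570 nm) relative to control cultures.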

Data set [7] deals with T1, ATP-dependent translocase ABCB1. Nature of the data set: Pgp antagonism was determined percentage of NCI/ADR cells surviving in the absence of vinblastine/percentage of NCI/ADR cells surviving in the presence of vinblastine. The format is functional, cell-based. A digest of the protocol:
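Modulator at 10 μg/mL tested with or without 50 nM vinblastine for 48 h, in triplicate. Survival read by sulforhodamine B at 570 nm against ethanol (1%) controls. Score = % survival without vinblastine / % survival with vinblastine.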

Where “and” joins values, the source holds several entries; their conditions need not be identical. Identical values can stand only once.

Multidrug resistance-associated protein 1, sequence (P33527 whole entry): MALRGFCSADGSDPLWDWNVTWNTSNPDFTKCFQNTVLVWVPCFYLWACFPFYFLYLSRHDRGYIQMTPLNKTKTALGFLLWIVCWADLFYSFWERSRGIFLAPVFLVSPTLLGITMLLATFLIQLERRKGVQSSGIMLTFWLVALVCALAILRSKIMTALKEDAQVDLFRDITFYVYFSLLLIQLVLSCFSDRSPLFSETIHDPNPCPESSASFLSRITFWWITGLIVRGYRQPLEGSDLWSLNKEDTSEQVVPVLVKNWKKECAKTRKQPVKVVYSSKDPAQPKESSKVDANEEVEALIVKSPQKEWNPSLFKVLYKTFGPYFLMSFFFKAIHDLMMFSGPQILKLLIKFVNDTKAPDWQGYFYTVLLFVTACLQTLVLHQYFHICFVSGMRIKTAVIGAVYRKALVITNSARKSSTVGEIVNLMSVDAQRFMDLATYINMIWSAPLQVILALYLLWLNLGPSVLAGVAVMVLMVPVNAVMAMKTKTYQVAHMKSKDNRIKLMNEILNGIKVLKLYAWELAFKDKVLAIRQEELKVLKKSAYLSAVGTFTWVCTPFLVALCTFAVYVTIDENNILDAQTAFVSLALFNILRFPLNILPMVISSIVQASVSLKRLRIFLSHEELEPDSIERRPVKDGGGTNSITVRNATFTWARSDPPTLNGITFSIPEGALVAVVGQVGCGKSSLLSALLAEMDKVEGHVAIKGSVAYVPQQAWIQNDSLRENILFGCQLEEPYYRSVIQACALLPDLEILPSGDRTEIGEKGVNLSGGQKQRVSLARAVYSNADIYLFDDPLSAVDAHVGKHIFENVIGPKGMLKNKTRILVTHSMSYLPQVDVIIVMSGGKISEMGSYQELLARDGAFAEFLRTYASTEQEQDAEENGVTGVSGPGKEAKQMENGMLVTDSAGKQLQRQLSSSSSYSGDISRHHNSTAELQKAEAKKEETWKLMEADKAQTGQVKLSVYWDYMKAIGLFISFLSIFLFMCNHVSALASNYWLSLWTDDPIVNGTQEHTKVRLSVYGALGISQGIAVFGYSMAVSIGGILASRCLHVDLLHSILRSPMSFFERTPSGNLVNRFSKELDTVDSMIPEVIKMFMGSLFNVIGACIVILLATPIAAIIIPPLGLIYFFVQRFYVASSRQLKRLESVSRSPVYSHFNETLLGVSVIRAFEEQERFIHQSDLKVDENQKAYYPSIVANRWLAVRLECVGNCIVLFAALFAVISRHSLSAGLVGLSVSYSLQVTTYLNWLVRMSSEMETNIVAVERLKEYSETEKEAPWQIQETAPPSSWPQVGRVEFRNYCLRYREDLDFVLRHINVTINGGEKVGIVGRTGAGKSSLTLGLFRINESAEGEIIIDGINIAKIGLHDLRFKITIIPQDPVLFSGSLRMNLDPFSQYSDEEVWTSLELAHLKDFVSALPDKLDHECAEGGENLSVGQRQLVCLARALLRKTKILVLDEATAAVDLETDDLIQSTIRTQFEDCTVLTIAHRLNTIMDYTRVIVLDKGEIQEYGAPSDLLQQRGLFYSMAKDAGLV
T1 sequence (P08183 whole entry): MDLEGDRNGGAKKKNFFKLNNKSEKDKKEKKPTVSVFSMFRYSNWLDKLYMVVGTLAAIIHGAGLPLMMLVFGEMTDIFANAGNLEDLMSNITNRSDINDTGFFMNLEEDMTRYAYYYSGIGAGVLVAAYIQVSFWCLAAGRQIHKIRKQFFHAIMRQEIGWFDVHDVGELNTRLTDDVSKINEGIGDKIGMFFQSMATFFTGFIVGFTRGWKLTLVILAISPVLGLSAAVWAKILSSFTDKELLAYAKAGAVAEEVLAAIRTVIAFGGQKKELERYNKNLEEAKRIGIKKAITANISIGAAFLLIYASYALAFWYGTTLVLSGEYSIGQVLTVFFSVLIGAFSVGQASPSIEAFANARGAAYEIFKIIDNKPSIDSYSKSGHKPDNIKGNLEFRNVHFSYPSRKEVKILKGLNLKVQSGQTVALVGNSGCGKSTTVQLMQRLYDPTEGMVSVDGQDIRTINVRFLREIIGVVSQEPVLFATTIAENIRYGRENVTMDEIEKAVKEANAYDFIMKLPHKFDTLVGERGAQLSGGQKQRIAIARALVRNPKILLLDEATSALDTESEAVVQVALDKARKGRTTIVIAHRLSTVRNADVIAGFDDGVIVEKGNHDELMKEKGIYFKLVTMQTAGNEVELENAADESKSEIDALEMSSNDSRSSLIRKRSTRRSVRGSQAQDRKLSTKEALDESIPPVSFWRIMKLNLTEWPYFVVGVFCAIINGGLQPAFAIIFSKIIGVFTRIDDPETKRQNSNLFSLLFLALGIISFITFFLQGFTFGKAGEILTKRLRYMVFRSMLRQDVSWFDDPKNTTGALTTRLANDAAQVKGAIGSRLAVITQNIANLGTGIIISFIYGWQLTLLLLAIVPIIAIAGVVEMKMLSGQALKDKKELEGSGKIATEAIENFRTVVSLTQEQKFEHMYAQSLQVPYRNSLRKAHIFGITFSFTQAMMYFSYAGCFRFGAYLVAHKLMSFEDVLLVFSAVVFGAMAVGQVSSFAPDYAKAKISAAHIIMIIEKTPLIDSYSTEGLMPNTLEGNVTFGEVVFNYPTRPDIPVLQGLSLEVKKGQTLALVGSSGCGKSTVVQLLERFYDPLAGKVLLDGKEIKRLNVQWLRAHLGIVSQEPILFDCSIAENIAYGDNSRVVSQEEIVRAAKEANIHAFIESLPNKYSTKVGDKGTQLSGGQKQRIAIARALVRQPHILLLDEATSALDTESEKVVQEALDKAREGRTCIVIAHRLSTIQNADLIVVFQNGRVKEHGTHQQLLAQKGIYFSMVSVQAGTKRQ

In the case of `Fc1cccc(CNc2c3c(nc4ccccc24)N(Cc2ccccc2)CC3)c1`, the Activity amounted to 1.2 in data set [1] and 0.7 in data set [3]. The same compound came in with a Toxicity in data set [2] greater than 65 µM.

As to `CN1CCc2c1nc1ccccc1c2NC(=O)CN1CCCCC1`, the Ratio in data set [4] came to 1.2; in data set [5], 3.4; in data set [7] it was 4.1. In addition, the Toxicity in data set [6] amounted to 51%.

As to `Nc1c2c(nc3cc(Br)ccc13)N(Cc1ccccc1)CC2`, the Ratio was determined as 1.3 in data set [4], 1.3 in data set [5] and 1.7 in data set [7]. The Toxicity in data set [6] was determined as 94%.

With `CN1CCc2c1nc1ccccc1c2NC(=O)CNC(C)(C)C`, the Ratio in data set [4] worked out at 1.2; in data set [5], 2.7; in data set [7] it was 3.2. The compound further had a Toxicity in data set [6] of 28%.

Take `Nc1c2c(nc3ccccc13)N(Cc1ccccc1)CC2`: the Activity in data set [1] and in data set [3] was 1 each time. Further, the values for the Toxicity in data set [2] and in data set [6] were 6.2 µM and 47%, respectively. Further, the Ratio in data set [4] came out at 1; in data set [5], 3.1; in data set [7], 3.1.

Take `Cc1cc(C)c2c(N)c3c(nc2c1)N(Cc1ccccc1)CC3`: the Ratio is 1.4 in data set [4], 2.6 in data set [5] and 3.6 in data set [7]. In data set [6], this compound returned a Toxicity of 49%.

As for `Cc1ccc2nc3c(c(N)c2c1)CCN3Cc1ccccc1`, the figures for the Ratio in data set [4], in data set [5] and in data set [7] were 1.2, 1.3 and 1.5, respectively. The Toxicity in data set [6] is 81%.

Regarding `CN1CCc2c1nc1cc(Br)ccc1c2N`, the values for the Ratio in data set [4], in data set [5] and in data set [7] were 1.6, 0.8 and 1.3, respectively. Besides, the Toxicity in data set [6] is 94%.

In the case of `CN1CCc2c1nc1ccccc1c2NC(=O)C12CC3CC(CC(C3)C1)C2`, the Ratio in data set [4] was 0.9; in data set [5], 5.2; in data set [7], 4.7. In addition, the Toxicity in data set [6] is 29%.

As for `CN1CCc2c1nc1ccccc1c2NC(=O)Cc1ccccc1`, the Ratio in data set [5] worked out at 5.6.

For the compound `CN1CCN(CC(=O)Nc2c3c(nc4ccccc24)N(Cc2ccccc2)CC3)CC1`, the results for the Ratio in data set [4], in data set [5] and in data set [7] were 1.1, 6.8 and 7.5, respectively. In addition, the Toxicity in data set [6] is 21%.

Take `Nc1c2c(nc3ccccc13)N(c1ccccc1)CC2`: the Ratio in data set [4] was found to be 1.1; in data set [5] it was 2.5; in data set [7], 2.7. This compound yielded a Toxicity in data set [6] of 52%.

As to `CC(C)(C)NCC(=O)Nc1c2c(nc3ccccc13)N(Cc1ccccc1)CC2`, the Ratio was found to be 0.9 in data set [4], 13 in data set [5] and 12 in data set [7]. The compound further displayed a Toxicity in data set [6] of 29%.

For `O=C(Nc1c2c(nc3ccccc13)N(Cc1cccc(Cl)c1)CC2)C12CC3CC(CC(C3)C1)C2`, the Ratio is 1.2 in data set [4], 1 in data set [5] and 1.2 in data set [7]. Moreover, the Toxicity in data set [6] was 33%.

`Nc1c2c(nc3cc(Br)ccc13)N(C1CCCCC1)CC2`: the Ratio in data set [4], in data set [5] and in data set [7] was 1 throughout. In data set [6], the Toxicity is reported as 99%.

Take `Fc1ccc(CNc2c3c(nc4ccccc24)N(Cc2ccccc2)CC3)cc1`: the values for the Activity in data set [1] and in data set [3] were 1.3 and 0.7, respectively. The same compound returned a Toxicity in data set [2] greater than 65 µM.

On to `CC(C)(C)c1cc(CCC(=O)Nc2c3c(nc4ccccc24)N(Cc2ccccc2)CC3)cc(C(C)(C)C)c1O`, for which the results for the Ratio in data set [4], in data set [5] and in data set [7] were 1.2, 11 and 13.2, respectively. The compound also yielded a Toxicity in data set [6] of 50%.

Take `CC(C)NCC(=O)Nc1c2c(nc3ccccc13)N(C)CC2`: the Ratio in data set [4] came out at 1.4; in data set [5], 1.3; in data set [7], 1.8. Further, the Toxicity in data set [6] was 39%.

`Cc1ccc2c(N)c3c(nc2c1)N(Cc1ccccc1)CC3`: the Ratio is 1.7 and 1 in data set [4]; 0.9 and 0.7 in data set [5]; 1.6 and 0.7 in data set [7]. Besides, the Toxicity in data set [6] was 77% and 98%.

For `CN1CCc2c1nc1ccccc1c2/N=C(/c1ccccc1)N1CCCCC1`, the figures for the Ratio in data set [4], in data set [5] and in data set [7] were 1, 2.4 and 2.4, respectively. This compound came in with a Toxicity in data set [6] of 58%.

As for `COc1cc(CNc2c3c(nc4ccccc24)N(Cc2ccccc2)CC3)cc(OC)c1`, the Activity in data set [1] came out at 1.4; in data set [3] it was 0.9. This compound also gave a Toxicity in data set [2] of 47 µM.

As to `CCN(CC)CC(=O)Nc1c2c(nc3ccccc13)N(Cc1ccccc1)CC2`, the values for the Ratio in data set [4], in data set [5] and in data set [7] were 1, 15 and 15, respectively. This compound had a Toxicity in data set [6] of 14%.

Take `O=C(Nc1c2c(nc3ccccc13)N(Cc1ccccc1)CC2)c1ccc(F)c(C(F)(F)F)c1`: the Activity in data set [1] was found to be 4.9; in data set [3], 0.9. The same compound registered a Toxicity in data set [2] of 19 µM.

Turning to `CN1CCc2c1nc1ccccc1c2NC(=O)CCc1cc(C(C)(C)C)c(O)c(C(C)(C)C)c1`, the Ratio in data set [4], in data set [5] and in data set [7] was 1 throughout. Also, in data set [6], the Toxicity is listed as 99%.

In the case of `CCC(=O)Nc1c2c(nc3ccccc13)N(C)CC2`, in data set [5], the Ratio stood at 1.6.

Regarding `CC(C)NCC(=O)Nc1c2c(nc3ccccc13)N(Cc1ccccc1)CC2`, the Ratio in data set [4] turned out to be 1; in data set [5] it was 13; in data set [7], 13. Moreover, the Toxicity in data set [6] is recorded as 45%.

For `CCCCN(CCCC)CC(=O)Nc1c2c(nc3ccccc13)N(C)CC2`, the Ratio in data set [4] worked out at 1.3; in data set [5], 3.2; in data set [7], 4.2. In addition, the Toxicity in data set [6] is recorded as 50%.

For the compound `CN1CCc2c1nc1ccccc1c2NC(=O)CNCCc1ccc(O)cc1`, the Ratio came to 1.4 in data set [4], 1.2 in data set [5] and 1.7 in data set [7]. This compound also displayed a Toxicity in data set [6] of 21%.

With `CCOC(=O)CNc1c2c(nc3ccccc13)N(Cc1ccccc1)CC2`, the Activity in data set [1] and in data set [3] was 0.9 throughout. The compound further gave a Toxicity in data set [2] of 33 µM.

Take `CCCCN1CCc2c1nc1cc(Br)ccc1c2N`: the Ratio came to 1 in data set [4], 1.1 in data set [5] and 1.1 in data set [7]. In data set [6], this compound gave a Toxicity of 98%.

As for `Nc1c2c(nc3ccccc13)N(C1CCCCC1)CC2`, the figures for the Ratio in data set [4], in data set [5] and in data set [7] were 0.6, 1.3 and 0.8, respectively. In addition, in data set [6], the Toxicity is given as 97%.

With `O=C(Nc1c2c(nc3ccccc13)N(Cc1ccccc1)CC2)c1c(F)cccc1C(F)(F)F`, the Activity is 2.5 in data set [1] and 0.9 in data set [3]. For the same compound, in data set [2], the Toxicity stood at 13 µM.

Take `CCN(CC)CC(=O)Nc1c2c(nc3ccccc13)N(C)CC2`: the results for the Ratio in data set [4], in data set [5] and in data set [7] were 1.2, 5 and 6, respectively. Moreover, the Toxicity in data set [6] is 30%.

On to `O=C(Nc1c2c(nc3ccccc13)N(Cc1ccccc1)CC2)c1c(F)ccc(F)c1F`, for which the Activity in data set [1] is 3.1; in data set [3], 1. Further, the Toxicity in data set [2] is greater than 58 µM.
